Results on 1 molecule are retold here after ChEMBL document CHEMBL4725242, “Discovery of GS-9688 (Selgantolimod) as a Potent and Selective Oral Toll-Like Receptor 8 Agonist for the Treatment of Chronic Hepatitis B” (J Med Chem, 2020).

Data set [1] has as its target T1, Toll-like receptor 7 (Homo sapiens, UniProt Q9NYK1).
T1 sequence (Q9NYK1 whole entry): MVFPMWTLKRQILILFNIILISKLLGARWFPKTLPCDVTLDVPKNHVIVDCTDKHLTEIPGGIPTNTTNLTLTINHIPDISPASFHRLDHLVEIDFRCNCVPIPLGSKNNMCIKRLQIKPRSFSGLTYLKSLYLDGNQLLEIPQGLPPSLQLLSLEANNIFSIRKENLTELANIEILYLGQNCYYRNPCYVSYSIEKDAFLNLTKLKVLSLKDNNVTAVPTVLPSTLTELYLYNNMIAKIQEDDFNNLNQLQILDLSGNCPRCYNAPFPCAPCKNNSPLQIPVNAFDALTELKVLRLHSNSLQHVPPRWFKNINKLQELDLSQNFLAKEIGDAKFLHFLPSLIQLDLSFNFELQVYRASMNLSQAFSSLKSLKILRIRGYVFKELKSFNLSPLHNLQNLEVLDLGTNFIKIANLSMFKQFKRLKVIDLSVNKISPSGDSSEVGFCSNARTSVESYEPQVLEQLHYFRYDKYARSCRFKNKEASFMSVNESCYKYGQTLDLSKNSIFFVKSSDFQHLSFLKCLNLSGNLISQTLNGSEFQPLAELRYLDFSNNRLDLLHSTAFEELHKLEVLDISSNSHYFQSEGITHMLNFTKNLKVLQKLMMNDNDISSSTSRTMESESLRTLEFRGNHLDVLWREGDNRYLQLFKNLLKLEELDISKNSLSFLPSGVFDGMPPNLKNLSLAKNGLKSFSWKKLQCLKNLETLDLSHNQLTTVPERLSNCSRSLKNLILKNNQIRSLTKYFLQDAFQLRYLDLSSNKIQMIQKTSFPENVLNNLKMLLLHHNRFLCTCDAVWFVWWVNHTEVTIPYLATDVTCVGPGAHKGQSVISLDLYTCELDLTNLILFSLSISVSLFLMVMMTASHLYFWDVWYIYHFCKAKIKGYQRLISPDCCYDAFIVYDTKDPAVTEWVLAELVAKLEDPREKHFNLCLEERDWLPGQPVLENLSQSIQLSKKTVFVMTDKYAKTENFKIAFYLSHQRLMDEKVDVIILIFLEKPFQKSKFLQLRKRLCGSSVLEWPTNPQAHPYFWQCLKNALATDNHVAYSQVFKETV
Description: Agonist activity at TLR7 in human cryopreserved PBMC assessed as induction of IFNalpha production measured after 24 hrs. A digest of the protocol:
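Cryopreserved healthy-donor human PBMC, recovered 2 h at 37°C/5% CO2, then 100k cells/well in RPMI/10% FBS exposed 24 h at 37°C to a 10-point half-log dilution series (0.5% final DMSO). Supernatant IFNα-2a quantified by MSD electrochemiluminescence immunoassay. For the ratio, divided by the IL-12p40 EC50 from the same PBMC screen.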

Data set [2] can be described thus: Volume of distribution at steady state in cynomolgus monkey at 0.1 mg/kg, iv administered as 30 mins infusion by HPLC-MS analysis. The format is ADME, organism-based, Macaca fascicularis. The note with it: in vivo, read-out: Vdss. A digest of the protocol: (§1)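 30-min intravenous infusion: Sprague Dawley rats 1 mg/kg, beagle dogs 0.25 mg/kg, cynomolgus monkeys 0.1 mg/kg; n = 3 per species, reported as mean ± SD.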

Data set [3] is described as follows: Drug excretion in bile duct-cannulated Sprague-Dawley rat bile. The note with it: in vivo. The format is ADME.
The nature of data set [4]: Half life in cynomolgus monkey at 0.1 mg/kg, iv administered as 30 mins infusion by HPLC-MS analysis. The format is ADME, organism-based, Macaca fascicularis. The note with it: in vivo. A digest of the protocol: as §1
Data set [5] deals with Toll-like receptor 4 (Homo sapiens) (UniProt O00206). Description: Agonist activity at human TLR4 expressed in HEK293 cells assessed as increase in NF-kappaB activation up to 10 uM incubated for 24 hrs by quanti-blue SEAP reporter gene assay. The note with it: dose microM <=10, time 24.0 hrs. In kind it is cell-based. A digest of the protocol:
(§2)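 HEK293 cells stably expressing individual human TLRs or other innate immune receptors, used as reporter gene assays. Minimum effective concentration defined as the level giving a 3-fold rise over background.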
On the technique in general: Reporter assays use an easily measured gene product as a stand-in for the process of interest.

The nature of data set [6]: Drug metabolism in human hepatocytes assessed as core oxidation. The format is ADME, cell-based, Hepatocyte.
The target of data set [7] is T2, Interferon-induced helicase C domain-containing protein 1 (Homo sapiens) (UniProt Q9BYX4).
T2 sequence (whole entry): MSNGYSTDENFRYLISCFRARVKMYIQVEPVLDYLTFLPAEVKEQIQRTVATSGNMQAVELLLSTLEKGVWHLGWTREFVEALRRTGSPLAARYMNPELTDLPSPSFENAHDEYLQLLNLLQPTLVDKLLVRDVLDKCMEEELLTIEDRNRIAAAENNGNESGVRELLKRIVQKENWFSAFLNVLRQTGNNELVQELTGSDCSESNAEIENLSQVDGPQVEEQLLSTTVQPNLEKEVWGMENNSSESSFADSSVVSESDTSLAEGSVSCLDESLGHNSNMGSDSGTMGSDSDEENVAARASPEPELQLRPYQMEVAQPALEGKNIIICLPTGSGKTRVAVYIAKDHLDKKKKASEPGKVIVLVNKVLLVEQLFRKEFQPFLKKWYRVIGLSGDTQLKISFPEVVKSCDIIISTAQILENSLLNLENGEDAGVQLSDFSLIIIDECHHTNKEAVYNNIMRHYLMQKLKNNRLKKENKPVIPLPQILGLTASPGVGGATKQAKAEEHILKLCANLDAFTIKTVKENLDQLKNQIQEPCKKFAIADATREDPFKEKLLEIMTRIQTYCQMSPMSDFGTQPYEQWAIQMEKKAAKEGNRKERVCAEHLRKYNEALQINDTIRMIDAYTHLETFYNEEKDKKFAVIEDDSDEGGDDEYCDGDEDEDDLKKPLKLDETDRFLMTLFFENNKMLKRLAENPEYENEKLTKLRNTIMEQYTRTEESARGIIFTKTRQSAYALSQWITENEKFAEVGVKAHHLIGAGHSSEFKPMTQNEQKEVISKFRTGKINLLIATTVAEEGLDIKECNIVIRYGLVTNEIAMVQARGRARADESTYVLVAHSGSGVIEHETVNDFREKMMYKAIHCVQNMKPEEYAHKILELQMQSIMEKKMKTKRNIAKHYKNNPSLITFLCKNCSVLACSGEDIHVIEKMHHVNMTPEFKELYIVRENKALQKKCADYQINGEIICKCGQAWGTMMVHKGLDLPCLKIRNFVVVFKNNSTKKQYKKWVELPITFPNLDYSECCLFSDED
The data set is described as follows: Agonist activity at human MDA5 expressed in HEK293 cells assessed as induction of IFN-inducible ISG54 promoter activity up to 10 uM after overnight incubation by secreted lucia luciferase reporter gene assay. The format is cell-based. The conditions noted are these: dose microM <=10. Summed up: as §2

Calls of active or inactive are those of the source.

Sequence of Toll-like receptor 4 (Homo sapiens) (O00206 whole entry): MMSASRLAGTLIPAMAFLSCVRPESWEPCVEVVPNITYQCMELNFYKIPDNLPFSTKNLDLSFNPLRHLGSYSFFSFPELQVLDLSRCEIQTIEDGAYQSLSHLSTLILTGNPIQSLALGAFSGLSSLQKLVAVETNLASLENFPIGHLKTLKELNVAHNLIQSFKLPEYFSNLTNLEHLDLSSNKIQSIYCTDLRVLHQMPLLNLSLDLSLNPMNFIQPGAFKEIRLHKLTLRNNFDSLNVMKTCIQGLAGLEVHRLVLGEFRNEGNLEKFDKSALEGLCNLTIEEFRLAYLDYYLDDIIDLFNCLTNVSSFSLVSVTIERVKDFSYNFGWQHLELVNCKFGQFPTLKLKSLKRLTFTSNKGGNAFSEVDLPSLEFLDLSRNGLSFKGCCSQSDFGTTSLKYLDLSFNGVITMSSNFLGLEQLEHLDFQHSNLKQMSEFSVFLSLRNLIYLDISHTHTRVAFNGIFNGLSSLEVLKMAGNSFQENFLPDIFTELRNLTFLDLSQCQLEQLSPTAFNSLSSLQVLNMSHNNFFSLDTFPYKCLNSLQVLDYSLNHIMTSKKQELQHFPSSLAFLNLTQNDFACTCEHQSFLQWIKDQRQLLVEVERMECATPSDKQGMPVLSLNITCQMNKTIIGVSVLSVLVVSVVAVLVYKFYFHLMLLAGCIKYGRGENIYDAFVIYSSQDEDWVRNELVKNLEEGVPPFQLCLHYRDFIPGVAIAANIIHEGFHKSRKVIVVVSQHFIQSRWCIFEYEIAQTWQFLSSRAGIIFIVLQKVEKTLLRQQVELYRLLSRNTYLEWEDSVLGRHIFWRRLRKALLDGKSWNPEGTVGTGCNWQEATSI

Take `CCCC[C@](C)(CO)Nc1nc(N)nc2cc(F)cnc12` [SELGANTOLIMOD]: the EC50 (in general, the concentration giving half of the maximal effect) in data set [1] is over 50 µM. Moreover, the Vd in data set [2] is 2.1 L/kg. Moreover, the Drug excretion entry in data set [3] is recorded as “Active”. In addition, the half-life (as a rule, how long it takes for the measured level to halve) in data set [4] is 40.2 min. In addition, the result in data set [5] and in data set [7] was inactive. The Drug metabolism result in data set [6] is on record as “Metabolite_Notdetected”.
